Test system: MS2 coat protein
Assay: apparent Kd, MS2 coat protein; higher = weaker binding; RNA-MaP array; FMN 200 µM where present
Procedure, shortened: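 Two titrations, one without ligand and one with constant ligand, were run with SNAP-549-labelled MS2 coat protein from 0.7 or 1.5 nM, doubling to 3 µM. The targets were designs transcribed by stalled E. coli RNA polymerase on Illumina sequencing-chip clusters, in 100 mM Tris-HCl pH 7.5, 80 mM KCl, 4 mM MgCl2, BSA, DTT, yeast tRNA and Tween-20. The apparent Kd is the median of filtered per-cluster binding-curve fits, with green signal normalised to red-channel RNA signal and control-cluster median Fmax.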

[1] = designed as: ON switch for flavin mononucleotide, no ligand
[2] = ligand present: flavin mononucleotide, designed as: ON switch for flavin mononucleotide
[3] = designed as: OFF switch for flavin mononucleotide, no ligand
[4] = ligand present: flavin mononucleotide, designed as: OFF switch for flavin mononucleotide

Sequence	apparent Kd [1] [nM]	apparent Kd [2] [nM]	apparent Kd [3] [nM]	apparent Kd [4] [nM]
ACGAUUCACUCAGGAUAUGUAUCACCUCGUUACCAACAUGAGGAUCACCCAUGUCCGUGGCUCGGACAGAAGGGAGAAGAAUCG	733	220	–	–
GGGUACAUCGGAGGAUAUCAUGUAAAUACAUGAGGAUCACCCAUGUCGAUGGAGACAGCGGAGAUUGAGAAGGCCGAUGUACCG	105	190	–	–
AACACUUAAAAGUGAGGCGAUAGGUAGGAUAUACAUGAGGAUCACCCAUGUAUGGGCUAUCUGCGGUAGAAGGACCUCUGGCCC	–	–	6.44	8.84
UAUAUAUAGUAAGGAUAUGUAAUUAUUUUAUUAACAGAAGGUACUGACAUGAGGAUCACCCAUGUUUUAGUGUGGGCAUGUAGA	–	–	83.5	184
UCCUUGUCCUGAGGAUAUCCGCGGUUCCCAAAAGGAGAAGGCAGGACAUGAGGAUCACCCAUGUACCCAGAAAACGUGCAGAAU	–	–	9.87	42.7
UGAUAGCACAGAGGAUAUGCGUAGUGUUAUCUCUACAUGAGGAUCACCCAUGUAGAAGGCUGUGCUAUCUAAGUCGGAAACGAC	–	–	5.95	9.9
CCGAAUAAGCAGGAUAUCGUAUCGGAAACGAUACGAGAAGGGUUAACAUGAGGAUCACCCAUGUUCCUUAACGG	–	–	20.3	24.8
GCUAUUACAGGAUAUCGUUGUUAUAACAUGAGGAUCACCCAUGUUCGGCUCGUGAUCCAGCGAGAAGGGUGGACGC	–	–	71.7	73
AGCUAGUGAGGAUAUACGAACAUGUCAAAAGACGUGAAAUAACAUGAGGAUCACCCAUGUAGAAGGCACUAGCA	–	–	19.2	16.7
CUUUUGGGAGGAUAUUAGUAGUAAAUAAAUAAAAUUACUACUGAGAAGGCACAUGAGGAUCACCCAUGUUCCUC	–	–	17.9	26.1
AGCGACCAAGGAUAUACAUGAGGAUCACCCAUGUCGGCGACCUUCCUGGGAUUUCUUAGUAGAAGGUGGUCAAU	–	–	42.7	86.9
GCCGAUUAAGUGAGGAUAUACCUAUGGAUACAUAGGUAGAAGGUACAUGAGGAUCACCCAUGUUCCUUAACGGC	–	–	11.4	13.2
UUUAUGUGAGGAUAUAGUACUCCUUCUAUUAUUUUUGAGUACUAGAAGGCACAUGAGGAUCACCCAUGUAGUAC	–	–	22.5	48.6
UUACUCAUGUAAGGAUAUGCAGCCGUUUCGGCUGCAGAAGGUACUAUAAUACAUGAGGAUCACCCAUGUCUAUUUAAUUUUUAC	42.6	24.2	–	–
AGGGUAGUAGGAUAUACAUGAGGAUCACCCAUGUUUCCAUUACGUGACUGGUCCUAGUGUAGAAGGGCUAGCAC	–	–	–	17.4
UGAAAUCAUGUAGGAUAUGCAUGGCGAAGCUACGCAGAAGGACAUGAGGAUCACCCAUGUGCUAGCUACCGGAUACGGUGGCAA	–	–	99.1	230
UAAAAGUCAGGAUAUGCGAGAGAUUGAAGUGUGGCAAGGUAGCAGAAGGGACAUGAGGAUCACCCAUGUGUGGC	–	–	52.4	115
GGUCCAUUAUGAGGAUAUGGCACCUUAUUGGUGCCAGAAGGCAUGUCUUCACAUGAGGAUCACCCAUGUUAAAUAAAUUGGACC	16.3	17.7	–	–
AAUUAGGUCACAGGAUAUACAUCAUCCAUAGCUGUAGAAGGGUGUCAAAAUAAUAUCUGACAUGAGGAUCACCCAUGUUUCCAC	25	14.5	–	–
GAGGUACAUGAGGAUCACCCAUGUGAGGAUAUAGUGGAAGAUUGAGAGAGGUGGAGGACUAGAAGGCACAGUGG	–	–	67.3	66.2
GUCAGUGUGGUAGGAUAUCGAAACGGUCAGUUACGAGAAGGGCUACAUGAGGAUCACCCAUGUAUCCAGGAUCGGCUUACAGUA	–	–	6.16	6.27
AGUUAGAUAGCGAUAUGAUCGAGAGAUCAUGUCGCUAAAUUUAGAAGGACAUGAGGAUCACCCAUGUAGGAUAUGGGUAUAGAA	367	128	–	–
AUCAGCUUGACAGGAUAUACAUGACUGCGAAAGCAGUCUAUCUUAAUAACAUGAGGAUCACCCAUGUAGAAGGGUCGAGCUGAU	–	–	17.8	27
AUUUGAAUGUCAGGAUAUGGUAGAUUAUUCUUAUCAGAAGGGAUAAUUAUACUCAAGUACAUGAGGAUCACCCAUGUUAAAUCA	12	12.6	–	–
GGACGUCAGAUUAACAUGAGGAUCACCCAUGUCUUUUGACAUGAGGAUAUCGAUCCUAAUUGGAUCGAGAAGGCAUGGACGUCC	1180	96.8	–	–
AAUUCACAUGAGGAUCACCCAUGUCAGGAUAUGGUUUCACGUGUUUCUGUGCUUGAGGCCAGAAGGGACAGCUA	–	–	65.5	76.5
AACAGCUCGUCAGGAUAUAUUAUCUUUUAAUGUAUUUAUGUACAUGAGGAUCACCCAUGUUGUUUGUAGAAGGGACGAGCUGAA	–	–	11.1	13.1
AUAGGUUAAGGAGGAUAUAGAGGGAGAAGUACACAUGAGGAUCACCCAUGUAUUUAAUUAGUUUACUAGAAGGCUUAUGAUUGU	46.6	53.8	–	–
